Results taken from ChEMBL document CHEMBL3297668, “Synthesis of truncated analogues of preptin-(1–16), and investigation of their ability to stimulate osteoblast proliferation” (Bioorg Med Chem, 2014).
Calls of active or inactive are those of the source. The rule behind the calls is not given here. Where a SMILES comes first, the peptide text is derived from it.

Each compound was assayed on Osteoblast (assay: Stimulation of proliferation of foetal rat osteoblasts at 10 '-10 to 10 '-8 M after 18 to 24 hrs by [3H]-thymidine incorporation assay relative to control).
Type: functional, cell-based
Method in brief: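 Osteoblasts from 20-day fetal rat calvariae (collagenase digests 3 and 4) were expanded in FBS medium with ascorbate-2-phosphate, seeded at 2.5 × 10⁴ cells/well in 5% FBS/MEM for 24 h, then growth-arrested 24 h in 0.1% BSA/5 µg/mL ascorbate-2-phosphate. Peptide treatment 24 h, with [³H]-thymidine pulse over the final 6 h. Result expressed as treatment/vehicle ratio. 6 wells/group, 3–4 experiments, ANOVA with Dunnett's test.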

Row | Compound | Activity
1 | H-DVSTSQAVLPDD-NH2 | inactive
2 | Ac-DVSTSQAVLPDDFPRY-NH2 | Active
3 | Ac-SQAVLPDDFPRY-NH2 | inactive
4 | Ac-DVSTSQAV-NH2 | inactive
5 | H-DVSTSQAV-OH | Active
6 | H-SQAVLPDDFPRY-NH2 | inactive
7 | Ac-DVSTSQAVLPDD-NH2 | inactive
8 | H-DVSTSQAVLPDDFPRY-NH2 | inactive
9 | CC(=O)N[C@@H](Cc1ccccc1)C(=O)N1CCC[C@H]1C(=O)N[C@@H](CCCNC(=N)N)C(=O)N[C@@H](Cc1ccc(O)cc1)C(N)=O (Ac-FPRY-NH2) | Active
10 | CC(C)[C@H](NC(=O)[C@@H](N)CC(=O)O)C(=O)N[C@@H](CO)C(=O)N[C@H](C(=O)O)[C@@H](C)O (H-DVST-OH) | inactive
11 | CC(=O)N[C@@H](Cc1ccccc1)C(=O)N1CCC[C@H]1C(=O)N[C@@H](CCCNC(=N)N)C(=O)N[C@@H](Cc1ccc(O)cc1)C(=O)O (Ac-FPRY-OH) | inactive
12 | Ac-SQAVLPDDFPRY-OH | inactive
13 | Ac-DVSTSQAVLPDD-OH | inactive
14 | CC(=O)N[C@@H](CC(=O)O)C(=O)N[C@H](C(=O)N[C@@H](CO)C(=O)N[C@H](C(=O)O)[C@@H](C)O)C(C)C (Ac-DVST-OH) | inactive
15 | Ac-LPDDFPRY-OH | inactive
16 | H-LPDDFPRY-NH2 | inactive
17 | N=C(N)NCCC[C@H](NC(=O)[C@@H]1CCCN1C(=O)[C@@H](N)Cc1ccccc1)C(=O)N[C@@H](Cc1ccc(O)cc1)C(=O)O (H-FPRY-OH) | inactive
18 | H-DVSTSQAVLPDD-OH | inactive
19 | Ac-DVSTSQAVLPDDFPRY-OH | inactive
20 | H-SQAVLPDDFPRY-OH | inactive
21 | CC(=O)N[C@@H](CC(=O)O)C(=O)N[C@H](C(=O)N[C@@H](CO)C(=O)N[C@H](C(N)=O)[C@@H](C)O)C(C)C (Ac-DVST-NH2) | inactive
22 | N=C(N)NCCC[C@H](NC(=O)[C@@H]1CCCN1C(=O)[C@@H](N)Cc1ccccc1)C(=O)N[C@@H](Cc1ccc(O)cc1)C(N)=O (H-FPRY-NH2) | inactive
23 | H-DVSTSQAVLPDDFPRY-OH | Active
24 | H-LPDDFPRY-OH | inactive
25 | CC(C)[C@H](NC(=O)[C@@H](N)CC(=O)O)C(=O)N[C@@H](CO)C(=O)N[C@H](C(N)=O)[C@@H](C)O (H-DVST-NH2) | inactive
26 | Ac-DVSTSQAV-OH | inactive
27 | Ac-LPDDFPRY-NH2 | inactive

The compounds below were run on Osteoblast (assay: Stimulation of differentiation of rat osteoblasts assessed as increase in mineralized bone nodules at 10 '-9 M after 3 weeks using Von Kossa staining by bone nodule formation assay relative to control).
Type: functional, cell-based
Method in brief: (§1)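 Primary osteoblasts from 20-day fetal rat calvariae (sequential collagenase digests 3 and 4) plated at 5 × 10⁴ cells/well in αMEM/10% FBS plus ascorbate-2-phosphate. At confluence (~3 days), medium switched to MEM/15% FBS with 50 µg/mL L-ascorbic acid-2-phosphate and 10 mM β-glycerophosphate, plus peptide; medium and peptide renewed twice weekly. Dexamethasone positive control. At 21 days, fixed in 10% neutral buffered formalin, Von Kossa stained, mineralized area quantified by image analysis.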

Row | Compound | Activity
28 | H-DVSTSQAV-OH | Active

Each compound was assayed on Osteoblast (assay: Stimulation of differentiation of rat osteoblasts assessed as increase in mineralized bone nodules at 10 '-10 to 10 '-9 M after 3 weeks using Von Kossa staining by bone nodule formation assay relative to control).
Type: functional, cell-based
Method in brief: as §1

Row | Compound | Activity
29 | CC(=O)N[C@@H](Cc1ccccc1)C(=O)N1CCC[C@H]1C(=O)N[C@@H](CCCNC(=N)N)C(=O)N[C@@H](Cc1ccc(O)cc1)C(N)=O (Ac-FPRY-NH2) | inactive
